Assay results: ChEMBL document CHEMBL3616442, “Unconventional Knoevenagel-type indoles: Synthesis and cell-based studies for the identification of pro-apoptotic agents” (Eur J Med Chem, 2015)

Tests used:
IGROV-1 = assay: Growth inhibition of human IGROV1 cells after 48 hrs by sulforhodamine B assay; assay type: functional; details: IGROV-1, 48 h
Procedure, shortened: (§1)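 NCI 60-cell-line screen. Compounds tested at five 10-fold dilutions from 10^-4 to 10^-8 M. Cells exposed for the last 48 h of a 72 h incubation, growth estimated by sulforhodamine B protein assay. GI50 is the concentration giving 50% growth inhibition. Values beyond the tested range are expressed as greater or lesser than the extreme concentration.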

SR = assay: Growth inhibition of human SR cells after 48 hrs by sulforhodamine B assay; assay type: functional
SK-OV-3 = assay: Growth inhibition of human SKOV3 cells after 48 hrs by sulforhodamine B assay; assay type: functional; details: SK-OV-3, 48 h
CAKI-1 = assay: Growth inhibition of human CAKI-1 cells after 48 hrs by sulforhodamine B assay; assay type: functional; details: CAKI-1, 48 h; procedure, shortened: as §1
A549 = assay: Growth inhibition of human A549 cells after 48 hrs by sulforhodamine B assay; assay type: functional; details: A549, 48 h; procedure, shortened: as §1
[1] = Growth inhibition of human RXF393 cells after 48 hrs by sulforhodamine B assay; assay type: functional; details: RXF 393, 48 h
UACC-257 = assay: Growth inhibition of human UACC257 cells after 48 hrs by sulforhodamine B assay; assay type: functional; details: UACC-257, 48 h
[2] = Growth inhibition of human HCC2998 cells after 48 hrs by sulforhodamine B assay; assay type: functional; details: HCC 2998, 48 h; procedure, shortened: as §1
[3] = Growth inhibition of human SF539 cells after 48 hrs by sulforhodamine B assay; assay type: functional; details: SF-539, 48 h
DU-145 = assay: Growth inhibition of human DU145 cells after 48 hrs by sulforhodamine B assay; assay type: functional; details: DU-145, 48 h; procedure, shortened: as §1
SF-268 = assay: Growth inhibition of human SF268 cells after 48 hrs by sulforhodamine B assay; assay type: functional; details: SF-268, 48 h
NCI-H322M = assay: Growth inhibition of human NCI-H322M cells after 48 hrs by sulforhodamine B assay; assay type: functional; procedure, shortened: as §1
[4] = Growth inhibition of human NCI-ADR-RES cells after 48 hrs by sulforhodamine B assay; assay type: functional; procedure, shortened: as §1
TK-10 = assay: Growth inhibition of human TK10 cells after 48 hrs by sulforhodamine B assay; assay type: functional; details: TK-10, 48 h
[5] = Growth inhibition of human MOLT4 cells after 48 hrs by sulforhodamine B assay; assay type: functional; details: MOLT-4, 48 h; procedure, shortened: as §1
HOP-62 = assay: Growth inhibition of human HOP62 cells after 48 hrs by sulforhodamine B assay; assay type: functional; details: HOP-62, 48 h; procedure, shortened: as §1
[6] = Growth inhibition of human SF295 cells after 48 hrs by sulforhodamine B assay; assay type: functional; details: SF-295, 48 h
A498 = assay: Growth inhibition of human A498 cells after 48 hrs by sulforhodamine B assay; assay type: functional; details: A498, 48 h; procedure, shortened: as §1
[7] = Growth inhibition of human EKVX cells after 48 hrs by sulforhodamine B assay; assay type: functional; procedure, shortened: as §1
HCT-116 = assay: Growth inhibition of human HCT116 cells after 48 hrs by sulforhodamine B assay; assay type: functional; details: HCT-116, 48 h; procedure, shortened: as §1
SK-MEL-28 = assay: Growth inhibition of human SK-MEL-28 cells after 48 hrs by sulforhodamine B assay; assay type: functional; details: SK-MEL-28, 48 h
SK-MEL-2 = assay: Growth inhibition of human SK-MEL-2 cells after 48 hrs by sulforhodamine B assay; assay type: functional; details: SK-MEL-2, 48 h
U-251 = assay: Growth inhibition of human U251 cells after 48 hrs by sulforhodamine B assay; assay type: functional; details: U-251, 48 h
OVCAR-4 = assay: Growth inhibition of human OVCAR4 cells after 48 hrs by sulforhodamine B assay; assay type: functional; details: OVCAR-4, 48 h; procedure, shortened: as §1
[8] = Growth inhibition of human COLO205 cells after 48 hrs by sulforhodamine B assay; assay type: functional; details: COLO 205, 48 h; procedure, shortened: as §1
Malme-3M = assay: Growth inhibition of human MALME-3M cells after 48 hrs by sulforhodamine B assay; assay type: functional; procedure, shortened: as §1
OVCAR-5 = assay: Growth inhibition of human OVCAR5 cells after 48 hrs by sulforhodamine B assay; assay type: functional; details: OVCAR-5, 48 h
[9] = Growth inhibition of human Hs 578T cells after 48 hrs by sulforhodamine B assay; assay type: functional; procedure, shortened: as §1
OVCAR-8 = assay: Growth inhibition of human OVCAR8 cells after 48 hrs by sulforhodamine B assay; assay type: functional; details: OVCAR-8, 48 h
SN12C = assay: Growth inhibition of human SN12C cells after 48 hrs by sulforhodamine B assay; assay type: functional
MDA-MB-231 = assay: Growth inhibition of human MDA-MB-231 cells after 48 hrs by sulforhodamine B assay; assay type: functional; details: MDA-MB-231, 48 h; procedure, shortened: as §1
PC-3 = assay: Growth inhibition of human PC3 cells after 48 hrs by sulforhodamine B assay; assay type: functional; details: PC-3, 48 h
786-0 = assay: Growth inhibition of human 786-0 cells after 48 hrs by sulforhodamine B assay; assay type: functional; details: 786-0, 48 h; procedure, shortened: as §1
UACC-62 = assay: Growth inhibition of human UACC62 cells after 48 hrs by sulforhodamine B assay; assay type: functional; details: UACC-62, 48 h
M14 = assay: Growth inhibition of human M14 cells after 48 hrs by sulforhodamine B assay; assay type: functional; details: M14, 48 h; procedure, shortened: as §1
SW-620 = assay: Growth inhibition of human SW620 cells after 48 hrs by sulforhodamine B assay; assay type: functional; details: SW-620, 48 h
MCF7 = assay: Growth inhibition of human MCF7 cells after 48 hrs by sulforhodamine B assay; assay type: functional; details: MCF7, 48 h; procedure, shortened: as §1
MT4 = assay: Antiproliferative activity against human MT4 cells after 96 hrs by MTT assay; assay type: functional, cell-based; details: MT4, 96 h
Procedure, shortened: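 Exponentially growing MT-4 cells (CD4+ human T-cells carrying integrated HTLV-1 genome), seeded at 1×10^5 cells/mL in RPMI-1640 with 10% FCS and antibiotics. Serial dilutions of compound (DMSO stock 100 mM, diluted in medium), 37 °C, 5% CO₂, 96 h. Viability read by MTT. 50% inhibition versus untreated controls by linear regression. Mean ± SD of three independent determinations.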

[10] = Growth inhibition of human HOP92 cells after 48 hrs by sulforhodamine B assay; assay type: functional; details: HOP-92, 48 h; procedure, shortened: as §1
NCI-H522 = assay: Growth inhibition of human NCI-H522 cells after 48 hrs by sulforhodamine B assay; assay type: functional; details: NCI-H522, 48 h; procedure, shortened: as §1
MDA-MB-435 = assay: Growth inhibition of human MDA-MB-435 cells after 48 hrs by sulforhodamine B assay; assay type: functional; details: MDA-MB-435, 48 h; procedure, shortened: as §1
[11] = Growth inhibition of human BT549 cells after 48 hrs by sulforhodamine B assay; assay type: functional; details: BT-549, 48 h; procedure, shortened: as §1
ACHN = assay: Growth inhibition of human ACHN cells after 48 hrs by sulforhodamine B assay; assay type: functional; procedure, shortened: as §1
T47D = assay: Growth inhibition of human T47D cells after 48 hrs by sulforhodamine B assay; assay type: functional
NCI-H226 = assay: Growth inhibition of human NCI-H226 cells after 48 hrs by sulforhodamine B assay; assay type: functional; details: NCI-H226, 48 h; procedure, shortened: as §1
HT-29 = assay: Growth inhibition of human HT-29 cells after 48 hrs by sulforhodamine B assay; assay type: functional; details: HT-29, 48 h; procedure, shortened: as §1
OVCAR-3 = assay: Growth inhibition of human OVCAR3 cells after 48 hrs by sulforhodamine B assay; assay type: functional; details: OVCAR-3, 48 h; procedure, shortened: as §1
MDA-MB-468 = assay: Growth inhibition of human MDA-MB-468 cells after 48 hrs by sulforhodamine B assay; assay type: functional; details: MDA-MB-468, 48 h; procedure, shortened: as §1
HCT-15 = assay: Growth inhibition of human HCT15 cells after 48 hrs by sulforhodamine B assay; assay type: functional; details: HCT-15, 48 h; procedure, shortened: as §1
KM12 = assay: Growth inhibition of human KM12 cells after 48 hrs by sulforhodamine B assay; assay type: functional; details: KM12, 48 h; procedure, shortened: as §1
SNB-75 = assay: Growth inhibition of human SNB75 cells after 48 hrs by sulforhodamine B assay; assay type: functional; details: SNB-75, 48 h
[12] = Growth inhibition of human RPMI8226 cells after 48 hrs by sulforhodamine B assay; assay type: functional; details: RPMI-8226, 48 h
NCI-H460 = assay: Growth inhibition of human NCI-H460 cells after 48 hrs by sulforhodamine B assay; assay type: functional; details: NCI-H460, 48 h; procedure, shortened: as §1
NCI-H23 = assay: Growth inhibition of human NCI-H23 cells after 48 hrs by sulforhodamine B assay; assay type: functional; details: NCI-H23, 48 h; procedure, shortened: as §1
[13] = Growth inhibition of human LOXIMVI cells after 48 hrs by sulforhodamine B assay; assay type: functional; details: LOX IMVI; procedure, shortened: as §1
SNB-19 = assay: Growth inhibition of human SNB19 cells after 48 hrs by sulforhodamine B assay; assay type: functional; details: SNB-19, 48 h
UO-31 = assay: Growth inhibition of human UO31 cells after 48 hrs by sulforhodamine B assay; assay type: functional; details: UO-31, 48 h

With `COC(=O)/C(=C\c1c(C)[nH]c2ccccc12)S(=O)(=O)c1ccccc1` the GI50 (IGROV-1) was 1.5 µM, the GI50 (SR) was 1.1 µM and the GI50 (SK-OV-3) was 9.3 µM. It also gave a GI50 (CAKI-1) of 3.3 µM, a GI50 (A549) of 4.9 µM and a GI50 [1] of 3.6 µM. It also gave a GI50 (UACC-257) of 7 µM, a GI50 [2] of 4.9 µM and a GI50 [3] of 3.4 µM. For the same compound, the GI50 (DU-145) was 2.9 µM, the GI50 (SF-268) was 3.3 µM and the GI50 (NCI-H322M) was 8.8 µM. The GI50 [4] was 4.2 µM, the GI50 (TK-10) was 8.1 µM and the GI50 [5] was 1.9 µM. The GI50 (HOP-62) was 7.7 µM, the GI50 [6] was 3.1 µM and the GI50 (A498) was 5.5 µM. For the same compound, the GI50 [7] was 5 µM, the GI50 (HCT-116) was 3.8 µM and the GI50 (SK-MEL-28) was 5.8 µM. It also gave a GI50 (SK-MEL-2) of 10.6 µM, a GI50 (U-251) of 3.4 µM and a GI50 (OVCAR-4) of 5.7 µM. It also gave a GI50 [8] of 7.5 µM, a GI50 (Malme-3M) of 7.3 µM and a GI50 (OVCAR-5) of 17.4 µM. It also gave a GI50 [9] of 2.9 µM, a GI50 (OVCAR-8) of 3.9 µM and a GI50 (SN12C) of 2.6 µM. The GI50 (MDA-MB-231) was 2.7 µM, the GI50 (PC-3) was 5.6 µM and the GI50 (786-0) was 8.2 µM. The GI50 (UACC-62) was 2.8 µM, the GI50 (M14) was 4.4 µM and the GI50 (SW-620) was 5.2 µM. It also gave a GI50 (MCF7) of 2.8 µM, an EC50 (MT4) of 31 µM and a GI50 [10] of 4.1 µM. For the same compound, the GI50 (NCI-H522) was 3.2 µM, the GI50 (MDA-MB-435) was 2.9 µM and the GI50 [11] was 5.4 µM. For the same compound, the GI50 (ACHN) was 5.5 µM, the GI50 (T47D) was 3.2 µM and the GI50 (NCI-H226) was 4.3 µM. For the same compound, the GI50 (HT-29) was 5.2 µM, the GI50 (OVCAR-3) was 2.7 µM and the GI50 (MDA-MB-468) was 6.3 µM. For the same compound, the GI50 (HCT-15) was 3.1 µM, the GI50 (KM12) was 2.4 µM and the GI50 (SNB-75) was 3.1 µM. It also gave a GI50 [12] of 3.2 µM, a GI50 (NCI-H460) of 3 µM and a GI50 (NCI-H23) of 4.8 µM. The GI50 [13] was 2 µM, the GI50 (SNB-19) was 7.6 µM and the GI50 (UO-31) was 4.4 µM.
